# Assay results as given in ChEMBL document CHEMBL5038590, “Discovery of G Protein-Biased Ligands against 5-HT7R” (J Med Chem, 2021).
# Columns and labels:
# [1] = biological target: T1, 5-hydroxytryptamine receptor 7 (Homo sapiens, UniProt P34969); test: Agonist activity at 5-HT7R (unknown origin) transfected in HEK293 cells expressing tTA-dependent luciferase reporter and beta arrestin 2-TEV fusion gene assessed as beta arrestin recruitment incubated for 22 hrs by Tango assay; assay type: functional, cell-based; conditions: hek293
# T1 sequence (P34969 whole entry, the tested form may be a part): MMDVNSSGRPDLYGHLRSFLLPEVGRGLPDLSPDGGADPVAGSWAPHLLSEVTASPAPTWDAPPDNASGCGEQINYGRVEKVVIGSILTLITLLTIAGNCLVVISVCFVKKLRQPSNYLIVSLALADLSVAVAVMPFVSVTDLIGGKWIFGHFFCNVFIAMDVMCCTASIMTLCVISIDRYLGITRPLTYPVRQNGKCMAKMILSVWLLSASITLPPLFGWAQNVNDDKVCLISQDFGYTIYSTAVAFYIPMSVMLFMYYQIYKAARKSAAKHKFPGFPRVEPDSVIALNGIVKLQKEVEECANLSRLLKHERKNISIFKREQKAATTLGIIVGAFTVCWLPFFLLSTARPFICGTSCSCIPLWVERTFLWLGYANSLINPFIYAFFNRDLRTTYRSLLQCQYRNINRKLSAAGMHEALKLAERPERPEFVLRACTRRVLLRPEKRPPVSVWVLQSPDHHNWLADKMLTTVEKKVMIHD
# [2] = Bioavailability in ICR mouse plasma at 10 mg/kg, ip measured upto 8 hrs by LC-MS/MS analysis; assay type: ADME, organism-based
# How it was run: (§1)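 Male ICR mice, 7–8 weeks, 30 ± 5 g; single dose 1 mg/kg iv or 10 mg/kg ip (n = 4 each). Carotid artery blood at 0, 0.08 (iv only), 0.25, 0.5, 1, 2, 4, 6, 8 h. Plasma precipitated with acetonitrile containing internal standard, quantified by LC–MS/MS. Parameters by non-compartmental analysis; AUClast by trapezoidal rule; values mean ± SD.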
# [3] = biological target: T1, 5-hydroxytryptamine receptor 7; test: Displacement of [3H] D-lysergic acid diethylamide from 5-HT7R (unknown origin) transfected in HEK293 cells incubated for 1.5 hrs by microbeta scintillation counter analysis; assay type: cell-based; conditions: read-out: Ki
# [4] = MRTinfinity in ICR mouse plasma at 1 mg/kg, iv measured upto 8 hrs by LC-MS/MS analysis; assay type: ADME, organism-based; how it was run: as §1
# [5] = AUClast in ICR mouse plasma at 1 mg/kg, iv measured upto 8 hrs by LC-MS/MS analysis; assay type: ADME, organism-based; parameters: route intravenous, dose 1 mg/kg, time <=8; how it was run: as §1
# [6] = biological target: T2, 5-hydroxytryptamine receptor 3A (Homo sapiens, UniProt P46098); test: Binding affinity to 5-HT3R (unknown origin)
# T2 sequence (P46098 whole entry): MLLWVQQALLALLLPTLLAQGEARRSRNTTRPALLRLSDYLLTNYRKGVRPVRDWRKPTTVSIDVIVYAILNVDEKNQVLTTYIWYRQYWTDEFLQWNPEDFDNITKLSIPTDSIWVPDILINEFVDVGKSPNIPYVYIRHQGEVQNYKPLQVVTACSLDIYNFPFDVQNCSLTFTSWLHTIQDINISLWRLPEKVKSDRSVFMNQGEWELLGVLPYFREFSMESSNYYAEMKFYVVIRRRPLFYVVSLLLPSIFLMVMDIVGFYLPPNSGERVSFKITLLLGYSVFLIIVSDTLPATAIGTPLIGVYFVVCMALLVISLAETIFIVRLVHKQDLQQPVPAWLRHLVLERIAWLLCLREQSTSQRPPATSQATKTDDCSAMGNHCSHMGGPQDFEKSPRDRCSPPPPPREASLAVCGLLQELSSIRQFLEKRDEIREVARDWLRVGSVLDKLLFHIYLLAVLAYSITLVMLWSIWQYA
# How it was run: (§2)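 Run by the NIMH Psychoactive Drug Screening Program as competition radioligand binding on crude membranes of cells expressing the recombinant receptor. Eleven dilutions (0.05 nM–50 μM, prepared at 5× assay concentration) were made in 50 mM Tris-HCl, 10 mM MgCl₂, 1 mM EDTA, pH 7.4. Incubation was 1.5 h at rt in the dark, followed by GF/B filtration (0.3% PEI) and scintillation counting. IC₅₀ was converted to Ki; at least triplicate.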
# [7] = biological target: CYP2C19 (Homo sapiens, UniProt P33261); test: Inhibition of CYP2C19 in human liver microsomes assessed as remaining activity at 10 uM using S-mephenytoin as substrate preincubated for 5 mins followed by addition of NADPH generating system and incubated for 15 mins by LC/MS relative to control; assay type: ADME; conditions: probe S-mephenytoin, time 20 min, read-out: Activity
# Chain of CYP2C19 (P33261 whole entry): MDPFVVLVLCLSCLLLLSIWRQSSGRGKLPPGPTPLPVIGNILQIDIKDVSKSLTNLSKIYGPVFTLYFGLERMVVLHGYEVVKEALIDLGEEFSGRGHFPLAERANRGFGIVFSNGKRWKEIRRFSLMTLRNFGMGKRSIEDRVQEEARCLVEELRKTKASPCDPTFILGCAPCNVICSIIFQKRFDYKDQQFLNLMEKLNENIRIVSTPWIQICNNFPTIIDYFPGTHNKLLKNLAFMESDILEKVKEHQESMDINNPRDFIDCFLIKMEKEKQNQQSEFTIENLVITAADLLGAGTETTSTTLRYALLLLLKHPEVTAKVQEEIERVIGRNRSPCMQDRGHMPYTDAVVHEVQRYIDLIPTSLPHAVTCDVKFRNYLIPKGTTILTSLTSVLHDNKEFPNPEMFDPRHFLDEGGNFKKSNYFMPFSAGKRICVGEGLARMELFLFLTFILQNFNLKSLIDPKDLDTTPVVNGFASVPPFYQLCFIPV
# How it was run: (§3)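 Human liver microsomes (0.25 mg/mL) in 0.1 M phosphate pH 7.4 with a five-substrate cocktail: phenacetin 50 μM, diclofenac 10 μM, S-mephenytoin 100 μM, dextromethorphan 5 μM, midazolam 2.5 μM. Compound at 0 (control) or 10 μM. Preincubated 5 min at 37 °C, NADPH-generating system added, 15 min at 37 °C. Stopped with acetonitrile plus internal standard; substrate metabolites measured by LC/MS.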
# [8] = Half life in ICR mouse plasma at 10 mg/kg, ip measured upto 8 hrs by LC-MS/MS; assay type: ADME, organism-based; how it was run: as §1
# [9] = AUClast in ICR mouse plasma at 10 mg/kg, ip measured upto 8 hrs by LC-MS/MS analysis; assay type: ADME, organism-based; parameters: route intraperitoneal, dose 10 mg/kg, time <=8; how it was run: as §1
# [10] = biological target: CYP2D6 (Homo sapiens, UniProt P10635); test: Inhibition of CYP2D6 in human liver microsomes assessed as remaining activity at 10 uM using dextromethorphan as substrate preincubated for 5 mins followed by addition of NADPH generating system and incubated for 15 mins by LC/MS relative to control; assay type: ADME; conditions: probe dextromethorphan, time 20 min, read-out: Activity; how it was run: as §3
# Chain of CYP2D6 (P10635 whole entry): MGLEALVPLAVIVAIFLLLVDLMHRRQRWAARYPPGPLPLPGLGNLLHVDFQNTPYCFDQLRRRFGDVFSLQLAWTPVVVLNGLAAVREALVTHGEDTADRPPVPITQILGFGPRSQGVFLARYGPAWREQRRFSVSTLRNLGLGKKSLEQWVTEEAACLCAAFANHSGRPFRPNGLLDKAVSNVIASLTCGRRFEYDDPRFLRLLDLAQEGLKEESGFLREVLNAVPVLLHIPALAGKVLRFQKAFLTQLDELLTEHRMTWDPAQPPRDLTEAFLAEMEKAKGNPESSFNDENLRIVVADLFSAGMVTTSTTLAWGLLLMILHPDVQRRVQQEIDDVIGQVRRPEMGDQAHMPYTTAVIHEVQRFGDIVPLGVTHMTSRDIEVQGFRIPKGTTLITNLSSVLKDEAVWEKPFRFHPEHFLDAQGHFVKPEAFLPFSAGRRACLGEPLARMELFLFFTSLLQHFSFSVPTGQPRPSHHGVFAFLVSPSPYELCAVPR
# [11] = biological target: 5-hydroxytryptamine receptor 5A (Homo sapiens, UniProt P47898); test: Binding affinity to 5-HT5AR (unknown origin); how it was run: as §2
# Chain of 5-hydroxytryptamine receptor 5A (P47898 whole entry): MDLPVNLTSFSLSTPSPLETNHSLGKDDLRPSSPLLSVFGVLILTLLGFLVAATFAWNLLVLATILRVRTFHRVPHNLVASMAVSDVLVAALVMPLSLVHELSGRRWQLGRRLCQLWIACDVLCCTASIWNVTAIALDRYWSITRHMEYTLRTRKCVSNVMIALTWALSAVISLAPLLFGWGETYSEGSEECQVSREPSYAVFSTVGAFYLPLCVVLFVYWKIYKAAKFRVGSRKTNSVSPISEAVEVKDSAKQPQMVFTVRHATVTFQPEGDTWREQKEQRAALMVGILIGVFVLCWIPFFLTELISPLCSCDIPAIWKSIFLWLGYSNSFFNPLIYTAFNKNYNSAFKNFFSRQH
# [12] = biological target: T3, CYP1A2 (Homo sapiens, UniProt P05177); test: Inhibition of CYP1A2 in human liver microsomes assessed as remaining activity at 10 uM using phenacetin as substrate preincubated for 5 mins followed by addition of NADPH generating system and incubated for 15 mins by LC/MS relative to control; assay type: ADME; conditions: probe phenacetin, time 20 min, read-out: Activity; how it was run: as §3
# T3 sequence (P05177 whole entry): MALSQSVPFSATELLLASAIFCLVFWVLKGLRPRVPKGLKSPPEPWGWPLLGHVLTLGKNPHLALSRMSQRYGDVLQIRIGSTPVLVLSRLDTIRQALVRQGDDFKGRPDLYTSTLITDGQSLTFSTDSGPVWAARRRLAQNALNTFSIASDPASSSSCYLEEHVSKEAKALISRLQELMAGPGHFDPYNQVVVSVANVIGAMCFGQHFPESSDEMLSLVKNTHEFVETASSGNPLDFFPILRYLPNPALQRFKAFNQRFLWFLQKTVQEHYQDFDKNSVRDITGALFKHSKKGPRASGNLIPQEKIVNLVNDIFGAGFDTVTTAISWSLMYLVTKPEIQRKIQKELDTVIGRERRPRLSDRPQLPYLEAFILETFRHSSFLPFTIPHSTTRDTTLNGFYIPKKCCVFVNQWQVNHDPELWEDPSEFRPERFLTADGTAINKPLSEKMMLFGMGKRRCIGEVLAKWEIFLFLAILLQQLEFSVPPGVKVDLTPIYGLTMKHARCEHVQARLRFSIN
# [13] = biological target: 5-hydroxytryptamine receptor 1D (Homo sapiens, UniProt P28221); test: Binding affinity to 5-HT1DR (unknown origin); how it was run: as §2
# Chain of 5-hydroxytryptamine receptor 1D (P28221 whole entry): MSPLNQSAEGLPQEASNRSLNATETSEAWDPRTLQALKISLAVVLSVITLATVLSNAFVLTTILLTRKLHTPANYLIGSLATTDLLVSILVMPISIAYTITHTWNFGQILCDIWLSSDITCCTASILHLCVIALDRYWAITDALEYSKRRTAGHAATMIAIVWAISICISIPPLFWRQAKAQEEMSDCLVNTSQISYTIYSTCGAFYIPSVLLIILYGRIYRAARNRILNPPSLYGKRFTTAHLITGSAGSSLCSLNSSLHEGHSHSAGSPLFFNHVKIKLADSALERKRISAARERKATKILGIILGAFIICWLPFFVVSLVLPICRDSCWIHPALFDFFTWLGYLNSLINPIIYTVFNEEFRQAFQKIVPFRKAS
# [14] = Clearance in ICR mouse plasma at 1 mg/kg, iv measured upto 8 hrs by LC-MS/MS analysis; assay type: ADME, organism-based; how it was run: as §1
# [15] = Stability of compound in human liver microsomes assessed as compound remaining at 1 uM preincubated for 5 mins followed by addition of NADPH generating system and incubated for 30 mins by LC/MS relative to control; assay type: ADME, Microsome; conditions: time 35 min, read-out: Stability
# How it was run: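 Human liver microsomes (0.5 mg/mL) in 0.1 M phosphate pH 7.4 with compound at 1 μM. Preincubated 5 min at 37 °C, then NADPH-generating system added and incubated 30 min at 37 °C. Quenched with acetonitrile containing internal standard, centrifuged, and supernatant analysed by LC/MS as percent compound remaining; verapamil as reference.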
# [16] = biological target: CYP3A4 (Homo sapiens, UniProt P08684); test: Inhibition of CYP3A4 in human liver microsomes assessed as remaining activity at 10 uM using midazolam as substrate preincubated for 5 mins followed by addition of NADPH generating system and incubated for 15 mins by LC/MS relative to control; assay type: ADME; conditions: probe midazolam, time 20 min, read-out: Activity; how it was run: as §3
# Chain of CYP3A4 (P08684 whole entry): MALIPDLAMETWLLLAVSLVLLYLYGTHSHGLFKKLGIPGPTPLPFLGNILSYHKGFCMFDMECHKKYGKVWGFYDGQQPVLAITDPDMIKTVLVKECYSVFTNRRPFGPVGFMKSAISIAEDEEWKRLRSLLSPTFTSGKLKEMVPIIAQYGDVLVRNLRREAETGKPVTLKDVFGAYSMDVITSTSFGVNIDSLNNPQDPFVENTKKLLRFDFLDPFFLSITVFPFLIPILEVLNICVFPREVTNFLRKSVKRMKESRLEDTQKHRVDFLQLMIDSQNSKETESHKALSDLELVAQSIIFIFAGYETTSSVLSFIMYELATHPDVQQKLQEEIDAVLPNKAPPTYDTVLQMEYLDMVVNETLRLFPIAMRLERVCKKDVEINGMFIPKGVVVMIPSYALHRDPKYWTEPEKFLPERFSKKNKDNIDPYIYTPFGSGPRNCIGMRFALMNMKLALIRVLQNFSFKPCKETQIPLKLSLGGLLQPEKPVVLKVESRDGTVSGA
compound,measurement,setting,value
CCNCCc1ccc(Cl)c(-c2ccccc2OC)c1.Cl,EC50,[1],Not Active
same,bioavailability,[2],134%
same,Ki,[3],2.8 nM
same,MRT inf,[4],42 min
same,AUC(0-t) at 8 h,[5],32.9 ng·h/mL
same,Ki,[6],> 10000 nM
same,"activity at 0.25 h, 10 µM",[7],90.3%
same,half-life,[8],60 min
same,AUC(0-t) at 8 h,[9],442 ng·h/mL
same,"activity at 0.25 h, 10 µM",[10],88.7%
same,Ki,[11],700 nM
same,"activity at 0.25 h, 10 µM",[12],94.3%
same,Ki,[13],5.3 nM
same,clearance,[14],478 mL/min/kg
same,"remaining at 0.5 h, 1 µM",[15],71.5%
same,"activity at 0.25 h, 10 µM",[16],98.5%
